Publication PMC7617399 (Nature microbiology, 2016)
Like-named read-outs stand apart in the source and are kept apart here. Each block holds one compound with its values, some of them ahead of it.

Assays:
[1] = target: ORF57-UAP56 interaction (Homo sapiens, UniProt Q13838); assay: Co-immunoprecipitation of ORF57 with UAP56; format: cell-based, KSHV / human; conditions: nucleotide added to HEK-293T lysates (1.25 mM or concentration series)
Procedure, shortened: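 1×10^6 HEK-293T transfected with 1 μg ORF57-GFP or GFP plasmid (Lipofectamine), lysed after 24 h on ice for 20 min in modified RIPA (50 mM Tris/HCl, 150 mM NaCl, 1% NP40-alternative, pH 7.6) plus RNase A. Lysate clarified, pre-cleared on protein A for 2 h at 4°C, pulled down on GFP-trap beads with ATP, ADP or ATPγS for 2.5 h at 4°C. Western blot.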

[2] = target: purified recombinant UAP56 (GST-UAP56) (Homo sapiens, UniProt Q13838); assay: UAP56 ATPase assay; format: biochemical
Sequence of purified recombinant UAP56 (GST-UAP56) (Q13838 whole entry): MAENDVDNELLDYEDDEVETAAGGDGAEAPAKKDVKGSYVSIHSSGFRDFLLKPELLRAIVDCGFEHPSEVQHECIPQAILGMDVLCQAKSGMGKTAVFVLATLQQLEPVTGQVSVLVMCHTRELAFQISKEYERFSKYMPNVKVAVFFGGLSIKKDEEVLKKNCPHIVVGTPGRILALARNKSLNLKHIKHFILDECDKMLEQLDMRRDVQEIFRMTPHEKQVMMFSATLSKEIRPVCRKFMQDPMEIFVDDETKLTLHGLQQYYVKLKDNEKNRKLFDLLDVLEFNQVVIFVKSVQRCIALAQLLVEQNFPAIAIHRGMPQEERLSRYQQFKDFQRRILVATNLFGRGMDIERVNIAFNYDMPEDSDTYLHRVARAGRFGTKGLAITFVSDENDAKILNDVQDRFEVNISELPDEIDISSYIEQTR
Procedure, shortened: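 2.5 μM GST-UAP56 (E. coli BL-21, glutathione-eluted, buffer-exchanged) with 50 μM yeast tRNA, 35 μM ATP, 2 mM MgCl2, 50 mM KCl, 50 mM Tris/HCl pH 7.6. Screening at 100 μM final compound. IC50 series delivered in DMSO (1% of reaction). 37°C, 30 min, remaining ATP read by Kinase-Glo luminescence. Biological replicates.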

[3] = MTS cell viability assay, TREx BCBL1-Rta; format: cell-based, human; conditions: human, TREx BCBL1-Rta cells
Procedure, shortened: (§1)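 MTS assay: TREx BCBL1-Rta plated at 1×10^6 cells/ml and treated at once with test compound in DMSO (0.1% of volume, also added to controls). Viability read at 24 and 72 h. Biological replicates.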

[4] = test system: KSHV minor capsid protein (mCP) expression in TREx BCBL1-Rta cells; assay: Viral late protein mCP expression; format: cell-based; conditions: for EC50: read-out: EC50 24 h (μM) (mCP expression)
[5] = test system: KSHV viral load in TREx BCBL1-Rta cells; assay: KSHV replication assay; format: cell-based; conditions: for EC50: read-out: EC50 72 h (μM) (Viral load)
[6] = target: recombinant GST-UAP56 (Homo sapiens, UniProt Q13838); assay: Microscale thermophoresis binding to UAP56; conditions: read-out: KD (microscale thermophoresis); FITC-labelled GST-UAP56, 37°C
Sequence of recombinant GST-UAP56 (Q13838 whole entry): as above
Procedure, shortened: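 GST-UAP56 FITC-labelled, desalted into 20 mM HEPES pH 7.4 with 2 mM MgCl2, used at 100–500 nM. Titrated with test compound in a 1:1 serial dilution from 4.5 mM, final DMSO 20% (v/v). LED power 10–60%, 37°C. KD fitted in thermophoresis mode. Biological replicates.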

[7] = test system: ORF57-mediated ORF47 mRNA stabilization and export in HEK-293T cells; assay: Viral mRNA export assay; format: cell-based, KSHV; conditions: 2.5 μM, 18 h
Procedure, shortened: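 HEK-293T co-transfected with GFP or ORF57-GFP plus an intronless ORF47 reporter, then exposed to DMSO or test compound for 18 h. RNA taken from whole-cell and cytoplasmic fractions. ORF47 measured by qRT-PCR, normalised to GAPDH, ΔΔCT. n = 3, unpaired t test.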

[8] = test system: TREx BCBL1-Rta cells; assay: MTS cell viability assay, TREx BCBL1-Rta; format: cell-based, human; conditions: TREx BCBL1-Rta, MTS, mean ± s.e.m.
Procedure, shortened: as §1

[9] = test system: HSV-1; assay: HSV-1 plaque assay after primary infection; format: cell-based; conditions: increasing concentrations, HFF cells
Procedure, shortened: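 HFF (2×10^5) infected with HSV-1 at MOI 0.001 for 1 h and washed twice in PBS. Cells then overlaid with plaque agar (growth medium 1:1 with 2% agarose, 37°C) holding test compound or DMSO (0.1% final). Agarose lifted at 96 h, cells fixed 10 min in 4% paraformaldehyde, stained with 0.5% crystal violet, plaques counted by eye. Lysis also imaged directly.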

[10] = target: ADP-bound purified recombinant UAP56 (Homo sapiens, UniProt Q13838); assay: ADP displacement assay; format: binding
Sequence of ADP-bound purified recombinant UAP56 (Q13838 whole entry): as above
Procedure, shortened: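 Pre-formed ADP-bound enzyme: 5 μM GST-UAP56 (E. coli BL-21) run with 5 μM ATP for 30 min under ATPase-assay buffer conditions. Leftover ATP depleted with ADP-Glo reagent, then test compound added at rising concentrations and incubated 37°C for 30 min. Freed ADP converted to ATP and read by luminescence. n = 3 biological replicates.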

[11] = test system: TREx BCBL1-Rta cells; assay: Apoptosis assay; format: cell-based, human; conditions: 72 h, CCT018159 at 2.5 μM
Procedure, shortened: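 TREx BCBL1-Rta cells exposed to DMSO or test compound for 72 h, washed, then incubated in HEPES buffer with Annexin-V-fluorescein plus propidium iodide to mark apoptotic and necrotic cells. Analysis by flow cytometry. Biological replicates.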

[12] = test system: KSHV latent nuclear antigen (LANA); assay: LANA immunoblotting; format: cell-based; conditions: immunoblot, range of concentrations
[13] = target: hTREX-UAP56 interaction (Homo sapiens, UniProt Q13838); assay: Co-immunoprecipitation of endogenous hTREX with UAP56; format: cell-based; conditions: up to 0.5 mM added to the lysate
Sequence of hTREX-UAP56 interaction (Q13838 2-428): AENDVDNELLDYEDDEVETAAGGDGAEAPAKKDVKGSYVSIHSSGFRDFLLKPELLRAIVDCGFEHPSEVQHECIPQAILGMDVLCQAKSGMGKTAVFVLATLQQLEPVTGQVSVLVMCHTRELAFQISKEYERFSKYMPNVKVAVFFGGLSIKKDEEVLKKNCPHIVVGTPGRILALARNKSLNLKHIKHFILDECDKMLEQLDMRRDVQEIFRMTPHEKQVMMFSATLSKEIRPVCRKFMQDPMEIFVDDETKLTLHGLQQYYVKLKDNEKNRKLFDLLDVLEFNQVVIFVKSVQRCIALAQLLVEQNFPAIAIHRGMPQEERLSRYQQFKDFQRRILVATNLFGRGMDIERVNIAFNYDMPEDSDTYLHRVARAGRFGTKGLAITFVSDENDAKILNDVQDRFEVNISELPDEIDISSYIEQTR
Sequence of hTREX-UAP56 interaction (P82979 2-210, further chain): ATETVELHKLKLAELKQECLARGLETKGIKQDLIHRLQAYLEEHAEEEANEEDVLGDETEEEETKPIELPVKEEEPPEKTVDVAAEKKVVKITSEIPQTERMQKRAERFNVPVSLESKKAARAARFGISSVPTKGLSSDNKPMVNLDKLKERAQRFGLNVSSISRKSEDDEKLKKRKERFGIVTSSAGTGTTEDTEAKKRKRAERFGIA

[14] = test system: ORF57-mediated nuclear retention of cellular bulk mRNA in HEK-293T cells; assay: Fluorescence in situ hybridization of poly; format: cell-based, human; conditions: ORF57-GFP expressing HEK-293T, 24 h treatment
Procedure, shortened: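 HEK-293T transfected with GFP or ORF57-GFP for 6 h, then DMSO or test compound for 24 h. Poly(A) RNA detected with 5′ Alexa Fluor 546-labelled oligo dT(70) probe, nuclei stained with DAPI, confocal imaging. Cells showing nuclear mRNA retention counted. 4 independent experiments.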

[15] = test system: HEK-293T cells; assay: MTS cell viability assay, HEK-293T; format: cell-based, human
Procedure, shortened: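 MTS assay: HEK-293T plated at 0.5×10^6 cells/ml 24 h ahead, then given test compound in DMSO (0.1% of volume, also added to controls). Readings normalised to DMSO wells, n = 5. CC50 from four-parameter variable-slope non-linear regression.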

[16] = test system: HSV-1; assay: Infectious HSV-1 virion production; format: cell-based
[17] = test system: KSHV; assay: Infectious KSHV virion production; format: cell-based; conditions: 2.5 μM, supernatant 72 h after induction
Procedure, shortened: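 0.8×10^6 TREx BCBL1-Rta cells reactivated with 2 μg/ml doxycycline and treated with test compound or DMSO. Supernatants filtered at 72 h and used 1:1 on 1×10^6 HEK-293T. At 24 h post-infection, TRIzol RNA assayed by qRT-PCR for viral mRNA, normalised to GAPDH, shown as fold change against DMSO.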

[18] = test system: HCMV; assay: Infectious HCMV virion production; format: cell-based
[19] = target: HSP90; conditions: read-out: Ki (HSP90); reported value; cited from earlier work
[20] = reactivated TREx BCBL1-Rta, 72 h, qPCR, mean ± s.e.m.

Sequence of ORF57-UAP56 interaction (P82979 2-210): as the sequence (P82979 2-210, further chain) above
Sequence of ORF57-UAP56 interaction (Q13838 2-428): as the sequence (Q13838 2-428) above

effect of nucleotide on ORF57-UAP56/hTREX interaction [1]: disrupted
SMILES: Nc1ncnc2c1ncn2[C@@H]1O[C@H](COP(=O)(O)OP(=O)(O)O)[C@@H](O)[C@H]1O [ADP]

SMILES: CCc1cc(-c2n[nH]c(C)c2-c2ccc(OC)cc2)c(O)cc1O [Cmpd. 3, 4-Ethyl-6-(4-(4-methoxyphenyl)-3-methyl-1H-pyrazol-5-yl)benzene-1,3-diol]
IC50 [2]: 88.7 ± 7.9 µM | CC50 at 24 h [3]: 27.9 ± 2.7 µM | CC50 at 72 h [3]: 14.7 ± 0.5 µM | EC50 ([4]; Human gammaherpesvirus 8, 24 h): 2.4 ± 0.4 µM | EC50 ([5]; Human gammaherpesvirus 8, 72 h): 2.7 ± 0.2 µM

SMILES: CCc1cc(-c2n[nH]c(C)c2-c2ccc3c(c2)OCCO3)c(O)cc1O [CCT018159]
Kd [6]: 76 ± 3.8 µM | effect on ORF57-mediated ORF47 mRNA stabilization and export [7]: abolished | reduction of UAP56 activity ([2]; at 100 μM (compound screening)): > 70% | CC50 ([8]; read-out: CC50 24 h (μM) (Cell viability), 24 h): 21.1 ± 1.6 µM | CC50 ([8]; read-out: CC50 72 h (μM) (Cell viability), 72 h): 16.6 ± 1.1 µM | cell lysis, plaque size and plaque number [9]: dramatically decreased | mode of inhibition (ADP displacement) ([10]; ADP-bound UAP56, increasing concentrations): ATP/ADP-competitive inhibitor | IC50 ([10]; read-out: IC50 (ADP displacement)): ~60 µM | apoptosis [11]: no increase in apoptosis | LANA degradation [12]: no LANA degradation | effect on hTREX-UAP56 interaction [13]: did not inhibit | mCP expression ([4]; at 2.5 μM): marked reduction | concentrations at which mCP inhibition occurred ([4]; immunoblot): 1 to 2.5 µM | EC50 ([4]; reactivated TREx BCBL1-Rta, 24 h, mean ± s.e.m.): 0.6 ± 0.1 µM | effect on ORF57-mediated nuclear retention of poly(A) RNA [14]: nuclear retention was lost | potency of antiviral effect relative to IC50 on purified UAP56 ([5]; discussion): 30 fold | concentration of antiviral effect ([5]; discussion, assay not specified): around 2 μM | EC50 [5, 20]: 1.1 ± 0.1 µM | non-cytotoxic concentrations [15]: < 15 µM | reduction in infected cells (HSV-1 re-infection) ([16]; 2.5 μM): 50% | reduction in infected cells (HSV-1 re-infection) ([16]; 5 μM): 95% | reduction of viral mRNA in re-infected cells versus controls [17]: 80% | reduction of HCMV virion production ([18]; 1 μM): 50% | reduction of HCMV virion production ([18]; 2.5 μM): over 99% | Ki [19]: 1.8 ± 0.3 µM

Kd [6]: 30.1 ± 4.5 µM | effect of nucleotide on ORF57-UAP56/hTREX interaction [1]: enhanced
SMILES: Nc1ncnc2c1ncn2[C@@H]1O[C@H](COP(=O)(O)OP(=O)(O)OP(=O)(O)O)[C@@H](O)[C@H]1O [ATP]

SMILES: CCc1cc(-c2n[nH]c(C(=O)O)c2-c2ccc(OC)cc2)c(O)cc1O [Cmpd. 4, 3-(5-Ethyl-2,4-dihydroxyphenyl)-4-(4-methoxyphenyl)-1H-pyrazole-5-carboxylic acid]
IC50 [2]: > 1000 µM | CC50 at 24 h [3]: ~820 µM | CC50 at 72 h [3]: > 1000 µM | EC50 ([4]; Human gammaherpesvirus 8, 24 h): > 1000 µM | EC50 ([5]; Human gammaherpesvirus 8, 72 h): 138 ± 45.2 µM

SMILES: CO[C@H]1/C=C\C=C(/C)C(=O)NC2=CC(=O)C(NCCN(C)C)=C(C[C@@H](C)C[C@H](OC)[C@H](O)[C@@H](C)/C=C(\C)[C@@H]1OC(N)=O)C2=O [Compound 17-DMAG]
UAP56 ATPase inhibition ([2]; Supplementary Fig. 2a): no UAP56 ATPase inhibition | apoptosis [11]: increased levels of apoptosis and necrosis | LANA degradation [12]: enhanced | effect on ORF57-mediated nuclear retention of poly(A) RNA [14]: failed to relieve | EC50 [5, 20]: 0.04 ± 0.01 µM

effect of nucleotide on ORF57-UAP56/hTREX interaction [1]: significantly inhibited
SMILES: Nc1ncnc2c1ncn2[C@@H]1O[C@H](CO[P@](=O)(O)O[P@](=O)(O)O[P@@](=O)(O)S)[C@@H](O)[C@H]1O [ATPγS, Adenosine 5′-O-(3-thio)triphosphate]
